Consider 7 compounds from ChEMBL document CHEMBL3259625 (ACS Med Chem Lett, 2014).

SMILES strings stand for the structures. pEC50: −log10 of the molar value.

One series concerns the target T1, CYP1A2 (Homo sapiens, UniProt P05177).
T1 sequence (P05177 whole entry): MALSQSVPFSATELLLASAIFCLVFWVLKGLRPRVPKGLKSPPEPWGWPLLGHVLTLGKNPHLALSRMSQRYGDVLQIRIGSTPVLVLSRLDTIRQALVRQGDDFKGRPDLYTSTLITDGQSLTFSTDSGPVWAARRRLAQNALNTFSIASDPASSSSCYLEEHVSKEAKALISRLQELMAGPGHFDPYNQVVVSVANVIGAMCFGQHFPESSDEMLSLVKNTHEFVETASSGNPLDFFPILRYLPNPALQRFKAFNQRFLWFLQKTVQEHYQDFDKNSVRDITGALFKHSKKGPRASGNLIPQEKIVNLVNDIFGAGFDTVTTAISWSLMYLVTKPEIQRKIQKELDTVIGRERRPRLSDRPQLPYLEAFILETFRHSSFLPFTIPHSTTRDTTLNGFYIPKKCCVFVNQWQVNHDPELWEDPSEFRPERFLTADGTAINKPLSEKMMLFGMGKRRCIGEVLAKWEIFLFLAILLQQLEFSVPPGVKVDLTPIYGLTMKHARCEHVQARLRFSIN
Briefly: (§1) Inhibition of CYP1A2 in human liver microsomes assessed as phenacetin […] to acetaminophen at 1 uM after 10 mins in presence of NADPH. It counts as ADME. Particulars: liver microsomes, probe phenacetin. A general note: Microsomes from liver hold many membrane-bound enzymes, among them those of drug oxidation.

Series [1] in a line: (§2) Half life in human liver microsomes at 1 uM by LC-MS/MS analysis in presence of NADPH. It counts as ADME. Particulars: liver microsomes. In short, it runs like this: (§3)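 Microsomal stability was measured in human, rat and mouse liver microsomes, with sunitinib run in parallel as the reference compound.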
In a further series the test system is Trypanosoma cruzi. Briefly: Antitrypanosomal activity against trypomastigotes of Trypanosoma cruzi CA-I/72 infected in mouse C2C12 cells after 72 hrs. The format is functional, organism-based. Particulars: CA-I/72, C2C12, 72 h. In short, it runs like this: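 EC50 derived from dose–response curves against T. cruzi in infected mouse C2C12 myoblasts.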
In another series the target is CYP2D6 (Homo sapiens, UniProt P10635). Briefly: (§4) Inhibition of CYP2D6 in human liver microsomes assessed as bufuralol hydroxylation to 4'-hydroxybufuralol at 1 uM after 10 mins in presence of NADPH. The format is ADME. Particulars: liver microsomes, probe bufuralol.
CYP2D6, sequence (P10635 whole entry): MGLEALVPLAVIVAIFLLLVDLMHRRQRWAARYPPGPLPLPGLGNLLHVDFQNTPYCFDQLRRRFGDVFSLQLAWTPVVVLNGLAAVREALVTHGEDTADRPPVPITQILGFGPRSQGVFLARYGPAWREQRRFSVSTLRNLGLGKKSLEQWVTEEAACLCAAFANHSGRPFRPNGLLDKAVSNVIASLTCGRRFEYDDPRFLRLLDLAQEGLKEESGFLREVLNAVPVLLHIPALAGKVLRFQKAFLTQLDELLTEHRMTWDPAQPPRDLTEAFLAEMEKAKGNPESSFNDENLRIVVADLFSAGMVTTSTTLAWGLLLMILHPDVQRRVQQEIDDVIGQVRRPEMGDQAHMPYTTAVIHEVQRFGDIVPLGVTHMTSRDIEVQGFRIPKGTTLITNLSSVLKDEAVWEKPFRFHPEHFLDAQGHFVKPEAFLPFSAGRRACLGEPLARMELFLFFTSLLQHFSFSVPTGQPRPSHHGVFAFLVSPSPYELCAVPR
The nature of series [2]: (§5) Half life in mouse liver microsomes at 1 uM by LC-MS/MS analysis in presence of NADPH. It counts as ADME. Particulars: liver microsomes. In short, it runs like this: as §3
The next series concerns the target CYP2C9 (Homo sapiens, UniProt P11712). Nature of the series: (§6) Inhibition of CYP2C9 in human liver microsomes assessed as tolbutamide hydroxylation to hydroxytolbutamide at 1 uM after 10 mins in presence of NADPH. Particulars: liver microsomes, probe tolbutamide. The format is ADME.
Series [3] can be described thus: (§7) Half life in rat liver microsomes at 1 uM by LC-MS/MS analysis in presence of NADPH. The format is ADME. Particulars: liver microsomes. In short, it runs like this:
as §3

In another series the target is CYP3A4 (Homo sapiens, UniProt P08684). Nature of the series: (§8) Inhibition of CYP3A4 in human liver microsomes assessed as midazolam hydroxylation to 1'-hydroxymidazolam at 1 uM after 10 mins in presence of NADPH. Particulars: liver microsomes, probe midazolam. It counts as ADME.
CYP3A4, sequence (P08684 whole entry): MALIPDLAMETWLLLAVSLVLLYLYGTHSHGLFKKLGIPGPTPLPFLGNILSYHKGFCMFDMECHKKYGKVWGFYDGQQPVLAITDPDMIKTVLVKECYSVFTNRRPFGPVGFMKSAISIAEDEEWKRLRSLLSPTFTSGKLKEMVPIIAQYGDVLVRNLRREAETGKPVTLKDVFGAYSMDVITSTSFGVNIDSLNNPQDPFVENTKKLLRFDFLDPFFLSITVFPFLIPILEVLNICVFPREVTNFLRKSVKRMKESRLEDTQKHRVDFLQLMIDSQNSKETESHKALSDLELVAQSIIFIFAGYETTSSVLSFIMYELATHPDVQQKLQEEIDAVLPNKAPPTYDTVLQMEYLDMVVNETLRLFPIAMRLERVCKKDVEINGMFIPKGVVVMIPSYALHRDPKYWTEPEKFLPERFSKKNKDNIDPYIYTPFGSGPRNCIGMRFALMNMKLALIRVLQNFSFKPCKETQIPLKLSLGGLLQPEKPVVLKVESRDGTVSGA
The target in the next series is T2, Cytochrome P450 1A2 (Homo sapiens, UniProt P05177).
T2 sequence (P05177 whole entry): T1 sequence (P05177 whole entry)
The description is as §1. The format is ADME. Particulars: microsomes, 10 min, 1 µM.

Series [4] concerns Liver microsome. Described as §2. Particulars: microsomes, 1 µM. The format is ADME. In short, it runs like this:
as §3

For a further series, the target named is Cytochrome P450 2D6 (Homo sapiens, UniProt P10635). Described as §4. The format is ADME. Particulars: microsomes, 10 min, 1 µM.
Cytochrome P450 2D6, sequence (P10635 whole entry): as the sequence (P10635 whole entry) above
A further series concerns the target Cytochrome P450 2C9 (Homo sapiens, UniProt P11712). Described as §6. The format is ADME. Particulars: microsomes, 10 min, 1 µM.
Series [5] concerns Liver microsome. Described as §7. It counts as ADME. Particulars: microsomes, 1 µM. Summed up:
as §3

A further series concerns the target Cytochrome P450 3A4 (Homo sapiens, UniProt P08684). Described as §8. It counts as ADME. Particulars: microsomes, 10 min, 1 µM.
Another series concerns Liver. The series is described as §5. It counts as ADME. Particulars: microsomes, 1 µM. Summed up:
as §3

CYP2C9, sequence (P11712 whole entry): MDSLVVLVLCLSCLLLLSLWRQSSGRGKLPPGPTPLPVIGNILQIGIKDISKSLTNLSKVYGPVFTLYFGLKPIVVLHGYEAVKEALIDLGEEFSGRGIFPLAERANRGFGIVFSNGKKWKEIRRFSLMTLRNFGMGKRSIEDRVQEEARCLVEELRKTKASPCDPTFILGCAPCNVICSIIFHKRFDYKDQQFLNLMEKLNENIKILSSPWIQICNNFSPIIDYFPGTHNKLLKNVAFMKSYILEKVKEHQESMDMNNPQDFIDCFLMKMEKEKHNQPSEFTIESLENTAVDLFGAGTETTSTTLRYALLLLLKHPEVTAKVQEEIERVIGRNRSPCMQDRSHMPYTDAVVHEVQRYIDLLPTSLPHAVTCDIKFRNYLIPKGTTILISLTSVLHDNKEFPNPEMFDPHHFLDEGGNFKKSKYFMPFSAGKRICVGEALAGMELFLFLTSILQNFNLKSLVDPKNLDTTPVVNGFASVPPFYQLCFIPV
Cytochrome P450 2C9, sequence (P11712 whole entry): as above
Cytochrome P450 3A4, sequence (P08684 whole entry): as the sequence (P08684 whole entry) above

Broadly, the inhibition is the relative decrease from the control value, in per cent. The term half-life denotes how long it takes for the measured level to halve. Broadly, the pEC50 is the EC50 on a negative log10 scale, so that one unit is a factor of ten. On to `O=C(N[C@H](Cc1c[nH]c2ccccc12)C(=O)Nc1ccncc1)c1ccc(-c2ccc(C(F)(F)F)c(F)c2)cc1F`, for which the inhibition at 10 min, 1 µM is -4% on CYP1A2, 27% at CYP2D6, 92% on CYP2C9 and 24% at CYP3A4. In addition, the half-life at 1 µM in series [1] turned out to be 45 min; in series [2], 69 min; in [3] it was 39 min. The same compound gave a pEC50 with Trypanosoma cruzi of 8.54.

Regarding `O=C(N[C@H](Cc1c[nH]c2ccccc12)C(=O)Nc1ccncc1)c1ccc(-c2cc(F)ccc2F)cc1F`, the “inhibition (INH)” value at Cytochrome P450 1A2 is 3%; at Cytochrome P450 2D6, 47%; at Cytochrome P450 2C9, 92%; on Cytochrome P450 3A4, 74%. The t1/2 with Liver microsome [4] and in the series with Liver microsome [5] was 17 min throughout. Besides, the pEC50 in the series on Trypanosoma cruzi is 8.89.

As for `O=C(N[C@H](Cc1c[nH]c2ccccc12)C(=O)Nc1ccncc1)c1ccc(-c2ccc(F)c(F)c2)cc1F`, the t1/2 in the series on Liver microsome [4] amounted to 18 min; in the series with Liver it was 39 min.

For the compound `O=C(N[C@H](Cc1c[nH]c2ccccc12)C(=O)Nc1ccncc1)c1ccc(-c2cccc(F)c2)cc1F`, the t1/2 came out at 18 min in the series with Liver microsome [4] and 27 min in the series on Liver. In addition, the half-life at 1 µM in series [3] is 20 min.

On to `O=C(N[C@H](Cc1c[nH]c2ccccc12)C(=O)Nc1ccncc1)c1ccc(-c2ccc(OCc3ccc(F)cc3F)c(F)c2)cc1F`, for which the inhibition at 10 min, 1 µM is -9% at CYP1A2, 21% at CYP2D6, 84% at CYP2C9 and 38% on CYP3A4. For the same compound, the half-life at 1 µM was 25 min in series [1], 34 min in series [2] and 30 min in series [3]. Further, the pEC50 in the series with Trypanosoma cruzi is 9.22.

Consider `O=C(N[C@H](Cc1c[nH]c2ccccc12)C(=O)Nc1ccncc1)c1ccc(-c2ccc(OCc3ccc(F)cc3)c(C(F)(F)F)c2)cc1F`, for which the inhibition at 10 min, 1 µM on CYP1A2 was -26%; at CYP2D6 it was -17%; on CYP2C9 it was 41%; on CYP3A4, 15%. Besides, the half-life at 1 µM in series [1] came out at 29 min; in series [2], 51 min; in [3] it was 53 min. In the series with Trypanosoma cruzi, this compound gave a pEC50 of 8.04.

Turning to `O=C(N[C@H](Cc1c[nH]c2ccccc12)C(=O)Nc1ccncc1)c1ccc(N2CCN(c3cccc(C(F)(F)F)c3)CC2)cc1F`, the inhibition at 10 min, 1 µM came to 10% at CYP1A2, 74% on CYP2D6, 96% at CYP2C9 and 86% at CYP3A4. The half-life at 1 µM amounted to 8 min in series [1], 11 min in [2] and 24 min in series [3]. The same compound showed a pEC50 with Trypanosoma cruzi of 9.33.
